Experimental data published in ChEMBL document CHEMBL4619773, “Chemoreactive-Inspired Discovery of Influenza A Virus Dual Inhibitor to Block Hemagglutinin-Mediated Adsorption and Membrane Fusion” (J Med Chem, 2020).
Activity calls are given as the source filed them. The calls are words filed in the database; no cut-off is given here.

Legend:
[1] = Metabolic stability in rat liver microsomes at 2 uM after 60 mins; assay type: ADME, Microsome; conditions: read-out: Stability
Outline: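 Mouse, rat or human liver microsomes (final 0.5 mg/mL protein) were preincubated with an NADPH-regenerating system in 50 mM Tris-HCl pH 7.4 at 37 °C for 5 min. Compound was added at 2 µM final and incubated at 37 °C; NADPH-free incubations served as controls. Reactions were quenched with acetonitrile plus internal standard at 60 min. Percent remaining was measured by LC-MS/MS (n=3).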

[2] = Toxicity in Kunming mouse assessed as effect on CK-MB level at 5 to 10 mg/kg/day, po for 7 days; assay type: organism-based; conditions: in vivo, 168 h
Outline: (§1)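 Male Kunming mice (20–25 g) received compound orally at 5 or 10 mg/kg/day, suspended in 0.5% sodium carboxymethyl cellulose, once daily for 7 days; controls received vehicle. Serum was collected under isoflurane 24 h after the last dose. AST, ALT, CR, BUN, LDH, CK and CK-MB were measured with commercial kits.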

Influenza A virus [3] = test: Antiviral activity against Influenza A virus (A/Puerto Rico/8/1934(H1N1)) infected in MDCK cells incubated for 3 days by crystal violet staining based plaque assay; assay type: functional, organism-based; conditions: 72 h
Outline: (§2)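 Confluent MDCK monolayers were exposed to 10-fold serial virus dilutions for 1 h at 37 °C, then washed. The overlay was DMEM with 1.5% agarose, 0.02% DEAE-dextran and 1 µg/ml TPCK-trypsin. After 3 days at 37 °C in 5% CO2, cells were fixed with 0.05% glutaraldehyde, stained with 1% crystal violet in 20% ethanol, and plaques were counted.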

Influenza A virus [4] = test: Antiviral activity against Influenza A virus Virginia/ATCC1/2009 infected in MDCK cells incubated for 3 days by crystal violet staining based plaque assay; assay type: functional, organism-based; conditions: Virginia/ATCC1/2009, MDCK, 72 h; outline: as §2
[5] = Cumulative drug excretion in rat urine at 3.5 mg/kg, po administered as single dose measured after 72 hrs; assay type: ADME, organism-based; conditions: read-out: Drug excretion
Outline: (§3)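 Single oral (gavage, 0.5% CMC-Na) or iv (tail vein, PEG400) dosing was given to male Kunming mice or Sprague Dawley rats held in metabolic cages. Urine and feces were collected at intervals to 72 h. Feces were dried, ground and homogenized in water (1:9 w/v). Samples were precipitated with acetonitrile containing internal standard and analysed by LC-MS/MS.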

Influenza A virus H3N2 = test: Antiviral activity against Influenza A virus H3N2 (A/swine/Minnesota/02719/2009) infected in MDCK cells by HA assay; assay type: functional, organism-based
Outline: (§4)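 MDCK cells were infected at high moi (≈3.0 PFU/cell). Virus-containing supernatants were serially diluted 2-fold and mixed with an equal volume of 1% chicken red blood cells. After 60 min at 4 °C, wells were scored for button sedimentation versus opaque agglutination to give titers.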

Influenza A virus [6] = test: Antiviral activity against Influenza A virus (A/Puerto Rico/8/1934(H1N1)) infected in MDCK cells assessed as inhibition of virus-induced cytopathic effect incubated for 48 hrs by crystal violet staining based assay; assay type: functional, organism-based
Outline: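 MDCK cells were infected at MOI 0.1, the inoculum was removed, and compounds were added in triplicate. After 48 h the cells were fixed in 4% formaldehyde (20 min, RT) and stained with 0.1% crystal violet (30 min). Dye was solubilized in methanol and read at 570 nm.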

[7] = Oral bioavailability in rat at 3.5 mg/kg administered as single dose; assay type: ADME, organism-based; conditions: in vivo
Outline: (§5)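 Male Kunming mice (20–25 g) and male SD rats (180–220 g) were fasted 12 h before dosing. Compound was suspended in 0.5% CMC-Na and given by gavage (5 mg/kg mice, 3.5 mg/kg rats), or dissolved in PEG400 and given iv via tail vein (0.5 mg/kg mice, 0.35 mg/kg rats). Plasma was sampled from 5 min to 24 h and analysed by LC-MS/MS (n=3). F = AUCoral/AUCiv.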

[8] = Toxicity in Kunming mouse assessed as effect on AST level at 5 to 10 mg/kg/day, po for 7 days; assay type: organism-based; conditions: in vivo, 168 h; outline: as §1
[9] = Cumulative drug excretion in mouse feces at 0.5 mg/kg, iv administered as single dose measured after 72 hrs; assay type: ADME, organism-based; conditions: faeces, read-out: Drug excretion; outline: as §3
[10] = Cumulative drug excretion in mouse urine at 0.5 mg/kg, iv administered as single dose measured after 72 hrs; assay type: ADME, organism-based; conditions: read-out: Drug excretion; outline: as §3
[11] = Oral bioavailability in mouse at 5 mg/kg administered as single dose; assay type: ADME, organism-based; conditions: in vivo; outline: as §5
Influenza A virus [12] = test: Antiviral activity against Influenza A virus (A/Puerto Rico/8/1934(H1N1)) infected in MDCK cells assessed as decrease in viral titers at 50 ug/ml added during adsorption stage and measured 24 hrs post infection by HA assay; assay type: functional, organism-based; outline: as §4
Influenza A virus [13] = test: Antiviral activity against Influenza A virus (A/Puerto Rico/8/1934(H1N1)) infected in Kunming mouse assessed as improvement in body weight at 20 to 40 ug/day dosed intranasally starting 4 hrs after viral challenge and continued for 7 days and measured up to day 14 by plaque assay; assay type: functional, organism-based
Outline: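 Groups of 10 female Kunming mice were infected intranasally with PR8 (1000 PFU/mouse) on day 0 and dosed once daily for seven days. Weight and clinical signs were recorded daily. Mice losing more than 25% of pre-infection weight were scored dead and euthanized; survivors were killed on day 14.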

[14] = Cmax in rat at 3.5 mg/kg , po administered as single dose; assay type: ADME, organism-based; design: dose 3.5 mg/kg, route oral; conditions: in vivo
Outline: (§6)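 Male Kunming mice (20-25 g) and male Sprague Dawley rats (180-220 g) were fasted 12 h before dosing. Oral dosing was by gavage as a suspension in 0.5% sodium carboxymethyl cellulose; iv dosing was via tail vein in PEG400. Serial plasma samples were taken to 24 h, protein-precipitated with acetonitrile plus N-CH3 internal standard, and quantified by LC-MS/MS (n=3). Bioavailability = AUCoral/AUCiv.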

[15] = Half life in rat at 3.5 mg/kg , po administered as single dose; assay type: ADME, organism-based; conditions: in vivo; outline: as §6
[16] = target: Hemagglutinin (Influenza A virus (A/Puerto Rico/8/1934(H1N1))) (UniProt P03452); test: Inhibition of trypsin-mediated cleavage of Influenza A virus (A/Puerto Rico/8/1934(H1N1)) Hemagglutinin (HA0) at 50 ug/ml incubated for 30 mins by Coomassie blue fast staining and SDS-PAGE gel based trypsin susceptibility assay
Hemagglutinin (Influenza A virus (A/Puerto Rico/8/1934(H1N1))), sequence (P03452 whole entry): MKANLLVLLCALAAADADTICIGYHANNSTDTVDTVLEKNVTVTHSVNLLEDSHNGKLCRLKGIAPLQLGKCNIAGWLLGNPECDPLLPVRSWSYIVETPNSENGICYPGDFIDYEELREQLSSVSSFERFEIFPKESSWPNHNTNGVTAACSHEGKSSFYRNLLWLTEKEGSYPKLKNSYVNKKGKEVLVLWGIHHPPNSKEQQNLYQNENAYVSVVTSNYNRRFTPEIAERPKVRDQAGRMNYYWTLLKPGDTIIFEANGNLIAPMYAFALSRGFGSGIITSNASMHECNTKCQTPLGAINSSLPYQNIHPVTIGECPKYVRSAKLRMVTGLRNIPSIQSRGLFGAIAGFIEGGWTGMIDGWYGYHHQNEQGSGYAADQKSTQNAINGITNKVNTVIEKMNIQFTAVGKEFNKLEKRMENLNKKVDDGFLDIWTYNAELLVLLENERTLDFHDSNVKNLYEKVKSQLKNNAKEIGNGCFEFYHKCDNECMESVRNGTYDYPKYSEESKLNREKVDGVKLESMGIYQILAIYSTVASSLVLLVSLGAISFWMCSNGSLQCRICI
Outline: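 About 5 µg PR8 HA protein was preincubated with about 50 µg/ml compound for 30 min at RT; controls received 2% DMSO. Samples were acidified with 1 M sodium acetate pH 5.0 (one kept at pH 7.0) for 20 min at 37 °C, then neutralized with 200 mM Tris pH 8.5. TPCK-trypsin was added at 1:50 by mass for 30 min at 37 °C. Samples were run on non-reducing 12% SDS-PAGE with Coomassie staining.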

[17] = target: Hemagglutinin (Influenza A virus (A/Puerto Rico/8/1934(H1N1))) (UniProt P03452); test: Inhibition of Hemagglutinin in Influenza A virus (A/Puerto Rico/8/1934(H1N1)) assessed as reduction in virus-induced aggregation of chicken erythrocytes at 3.125 to 50 ug/mL incubated for 60 mins by hemagglutination assay
Outline: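 Hemagglutination inhibition with PR8 virus and chicken RBCs standardized per the WHO manual. Virus was serially diluted 2-fold and 1% cRBCs were added at equal volume. After 60 min at 4 °C, negative wells show a sedimented red button and positive wells stay opaque without sedimentation. Compound was tested at 3.125–50 µg/mL.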

Question: With `CC(=O)c1cc(C)c(O)c(Cc2[nH]c3ccccc3c2Cc2c(O)c(C)cc(C(C)=O)c2O)c1O` as the molecule, how does the remaining at 1 h, 2 µM [1] read?
Answer: 36.6%

Question: And the Activity [2]?
Answer: Non-Toxic

Question: And the IC50 (Influenza A virus [3])?
Answer: < 13 µg/mL

Question: And the IC50 (Influenza A virus [4])?
Answer: < 13 µg/mL

Question: And the dose excreted at 72 h [5]?
Answer: 0.004%

Question: What about the Activity (Influenza A virus H3N2) of the same molecule?
Answer: Dose-dependent effect

Question: And the IC50 (Influenza A virus [6])?
Answer: 26.4 µM

Question: And the bioavailability [7]?
Answer: 1.4%

Question: And the Activity [8]?
Answer: Non-Toxic

Question: And the dose excreted at 72 h [9]?
Answer: 29.1%

Question: And the dose excreted at 72 h [10]?
Answer: 0.3%

Question: What about the bioavailability [11] of the same molecule?
Answer: 5.7%

Question: What about the Activity (Influenza A virus [12]) of the same molecule?
Answer: Active

Question: What about the Activity (Influenza A virus [13]) of the same molecule?
Answer: Active

Question: And the Cmax [14]?
Answer: 287 ng/mL

Question: And the half-life [15]?
Answer: 3.3 h

Question: What about the inhibition [16] of the same molecule?
Answer: inactive

Question: And the inhibition [17]?
Answer: Active
